NR2E3 ag-1 = agonists of human NR2E3 nuclear receptor; Q9Y5X4; CHO-S Gal4-NCOR/VP16-NR2E3 two-hybrid, luciferase; inhibition of corepressor binding, % at 3.98 µM; 360,000 compounds, 0.35% hits; AID 602229;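 active = inhibition above the mean of all tested compounds plus 3 SD, cut at about 70% in these data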;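 also: higher means lower luciferase signal from less NR2E3 corepressor binding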
Target sequence (Q9Y5X4 whole entry, looked up, the tested form may be a part): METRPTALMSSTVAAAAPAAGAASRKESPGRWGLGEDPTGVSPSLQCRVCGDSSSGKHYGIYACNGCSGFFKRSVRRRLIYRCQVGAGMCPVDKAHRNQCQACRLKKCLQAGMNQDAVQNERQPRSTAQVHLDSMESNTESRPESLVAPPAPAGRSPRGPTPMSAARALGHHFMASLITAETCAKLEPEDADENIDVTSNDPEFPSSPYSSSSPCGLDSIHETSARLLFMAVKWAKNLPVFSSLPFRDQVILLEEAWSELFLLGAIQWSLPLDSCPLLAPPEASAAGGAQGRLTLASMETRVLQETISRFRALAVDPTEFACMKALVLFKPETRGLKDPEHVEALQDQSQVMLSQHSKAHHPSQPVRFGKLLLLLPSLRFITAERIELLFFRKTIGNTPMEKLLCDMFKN
Env fusion inh = HIV envelope-mediated fusion inhibition; HeLa-JRFL Env/CEM21 cell fusion, luciferase; 360,000 compounds, 1.1% hits; inhibition, % at 12.3 µM;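 active = mean replicate inhibition score of at least 50 and every replicate individually at or above 50; inconclusive = only one of the two criteria met; inactive = mean below 50 and not all replicates reaching 50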
GalR3 antag = blocks the human galanin receptor 3 | 360,000 compounds, 0.44% hits | HEK293 GalR3-CNG cAMP membrane potential fluorescence; galR3 body fused to GalR1 C-terminus | AID 651719 | inhibition, % at 3 µM | O60755;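 active = inhibition above the screen-wide average plus 3 SD, cut at about 13% in these data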;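 also: forskolin and galanin both at EC90 stimulate the cells; cAMP rise reported by CNG channel membrane potential dye signal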
Target sequence (O60755 1-299 limits assumed): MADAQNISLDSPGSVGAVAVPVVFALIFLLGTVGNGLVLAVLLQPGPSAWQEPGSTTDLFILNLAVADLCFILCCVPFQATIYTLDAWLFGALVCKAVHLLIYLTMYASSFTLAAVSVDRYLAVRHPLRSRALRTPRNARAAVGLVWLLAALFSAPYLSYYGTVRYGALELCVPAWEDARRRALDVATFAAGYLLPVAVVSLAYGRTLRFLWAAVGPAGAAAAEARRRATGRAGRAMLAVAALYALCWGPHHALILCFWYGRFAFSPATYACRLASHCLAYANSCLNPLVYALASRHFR
NR2E3 ag-2 = activates human photoreceptor nuclear receptor NR2E3; 320,000 compounds, 0.12% hits; Q9Y5X4; AID 2300; inhibition of corepressor binding, % at 4.78 µM; GST-NR2E3/biotin-RetCOR TR-FRET, 1536-well;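 active = percent inhibition above the cutoff of mean plus 3 SD of all tested compounds, set per screening campaign, cut at about 20% in these data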
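Format: 1536-well format; test system: GST-NR2E3 and biotin-RetCOR proteins; read-out basis: percent inhibition of TR-FRET ratio; timing: 5 h incubation at 4 °C; detection: time-resolved FRET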
GAA850 FXN act = frataxin GAA850 promoter activation | AID 540364 | HEK293 lucGAA850 FXN promoter luciferase reporter, 24 h; percent of 10 µM SAHA response | 360,000 compounds, 0.56% hits | activation, % at 6 µM;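 active = activation above the average of all compounds screened plus 3 SD, cutoff fixed separately per campaign, cut at about 7.5% in these data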
V-ATPase pHluor = alters yeast V-ATPase proton transport. S. cerevisiae, pHLuorin cytosolic pH fluorescence. response, % at 10 µM. 350,000 compounds, 0.37% hits. AID 504577; in the data active = response mostly above about 7.3%, no sharp cut-off; inactive = mostly below about 5.4%; also: actives read high
GAA30 FXN cntr = activates GAA30 frataxin promoter, counter-screen for GAA850 activators. activation, % at 6 µM. shares compounds with GAA850 FXN act. 1,900 compounds, 66% hits. AID 588350. HEK293 lucGAA30 FXN promoter luciferase, 24 h; DMSO = 0%, 5 µM ipriflavone = 100%;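 active = mean activation above the mean of solvent-only control wells plus 3 SD, cut at about 22% in these data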;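 also: counterscreen of GAA850 promoter hits where activity marks nonselective or luminescence artifacts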
GAA850 confirm = GAA850 FXN promoter activation confirmation; shares compounds with GAA850 FXN act; HEK293 lucGAA850 FXN promoter luciferase reporter, 24 h; 100% = activation by SAHA; activation, % at 6 µM; 1,900 compounds, 86% hits;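 active = mean activation above a set limit taken from the primary screen, cut at about 8% in these data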
Hits are given with their value; ! = not confirmed by another sample. In the library only some 2.2% were active in any assay of this set; here they are far more common.

What do the screens show for `O=C(NCC[C@H]1CC[C@H](NS(=O)(=O)c2ccc(Oc3ccccc3)cc2)[C@@H](CO)O1)C1CC1`?
Env fusion inh: inactive

What do the screens show for `N#C/C(=C\c1ccncc1)c1nc2ccccc2[nH]1`?
NR2E3 ag-1: inactive; Env fusion inh: inactive; GalR3 antag: inactive; GAA850 FXN act: 8.8; V-ATPase pHluor: inactive; GAA30 FXN cntr: 33.2; GAA850 confirm: 9.3

What do the screens show for `O=C(Nc1ccccc1C(=O)NC(Cc1ccccc1)C(=O)NC1CCCCC1)c1ccccc1` (stereo not given)?
NR2E3 ag-1: inactive; Env fusion inh: 65.9; GalR3 antag: inactive; NR2E3 ag-2: inactive; GAA850 FXN act: 7.7; V-ATPase pHluor: inactive; GAA30 FXN cntr: inactive; GAA850 confirm: inactive

How did Cc1ccc(/C=C/C(=O)NC2CCCCCCC2)o1 do in these assays?
NR2E3 ag-1: inactive; Env fusion inh: inactive; GalR3 antag: inactive; NR2E3 ag-2: inactive; GAA850 FXN act: 11; V-ATPase pHluor: inactive; GAA30 FXN cntr: 99; GAA850 confirm: 49

How did CC(=O)N(C)C[C@@H]1OCc2ccccc2-c2ccccc2C(=O)N([C@@H](C)CO)C[C@@H]1C do in these assays?
Env fusion inh: inactive

Results for Cn1c(=NC(=O)c2cccc([N+](=O)[O-])c2)sc2ccccc21 ?
NR2E3 ag-1: inactive; Env fusion inh: inactive; GalR3 antag: inactive; NR2E3 ag-2: inactive; GAA850 FXN act: 9.1; V-ATPase pHluor: inactive; GAA30 FXN cntr: 120; GAA850 confirm: 36

What do the screens show for `Cc1c(Cl)ccc2sc(NC(=O)c3ccco3)nc12`?
NR2E3 ag-1: inactive; Env fusion inh: inactive; NR2E3 ag-2: inactive; GAA850 FXN act: 7.7; V-ATPase pHluor: inactive; GAA30 FXN cntr: 105; GAA850 confirm: 38

Results for CCN1C(=O)[C@H]2[C@@H](c3ccc(C)cc3)N3C(=O)N(c4ccc(C(F)(F)F)cc4)C(=O)[C@@]3(CC)[C@H]2C1=O ?
NR2E3 ag-1: inactive; Env fusion inh: inconclusive; GalR3 antag: inactive; NR2E3 ag-2: inactive; GAA850 FXN act: inactive; V-ATPase pHluor: inactive

What do the screens show for `C[C@H](O)C#Cc1cnc2c(c1)C(=O)N([C@@H](C)CO)C[C@H](C)[C@@H](CN(C)CC1CCCCC1)O2`?
Env fusion inh: inactive

Results for Cc1ccc(S(=O)(=O)N(C)C[C@@H]2OCc3ccccc3-c3c(n(C)c4ccccc34)C(=O)N([C@H](C)CO)C[C@@H]2C)cc1 ?
NR2E3 ag-1: inactive; Env fusion inh: 95; GalR3 antag: inactive; GAA850 FXN act: 13; V-ATPase pHluor: inactive; GAA30 FXN cntr: inactive; GAA850 confirm: 8.8

Results for O=C(O)c1ccc(S(=O)(=O)NC2CCCc3ccccc32)cc1 (stereo not given) ?
NR2E3 ag-1: inactive; GalR3 antag: inactive; NR2E3 ag-2: inactive; GAA850 FXN act: inactive; V-ATPase pHluor: inactive

How did Nc1c2ccccc2nc2ccccc12 do in these assays?
NR2E3 ag-1: inactive; Env fusion inh: inactive; GalR3 antag: inactive; NR2E3 ag-2: inactive; GAA850 FXN act: 13!; V-ATPase pHluor: inactive; GAA30 FXN cntr: inactive; GAA850 confirm: 94

Results for O=C(/C=C\c1ccccc1OC(=O)c1ccccc1F)c1cc2ccccc2o1 ?
NR2E3 ag-1: inactive; Env fusion inh: inactive; GalR3 antag: inactive; NR2E3 ag-2: inactive; GAA850 FXN act: 10; V-ATPase pHluor: inactive; GAA30 FXN cntr: 94; GAA850 confirm: 29

Results for Cc1cccc(C)c1NC(=O)c1nc(S(=O)(=O)Cc2ccccc2)ncc1Cl ?
NR2E3 ag-1: inactive; Env fusion inh: inactive; GalR3 antag: inactive; NR2E3 ag-2: inactive; GAA850 FXN act: 8.2; V-ATPase pHluor: inactive; GAA30 FXN cntr: inactive; GAA850 confirm: 20

What do the screens show for `CC1(C(=O)Nc2nc3ccccc3s2)CC1(Br)Br` (stereo not given)?
NR2E3 ag-1: inactive; Env fusion inh: inactive; GalR3 antag: inactive; GAA850 FXN act: 11; V-ATPase pHluor: inactive; GAA30 FXN cntr: 103; GAA850 confirm: 36

Results for N#C[C@H]1[C@@H](c2ccc(C#CCC3CCCC3)cc2)[C@H](CO)N1C(=O)c1ccccn1 ?
Env fusion inh: inactive

How did CCCCc1ccc(-c2ccc(Br)cc2)nc1 do in these assays?
NR2E3 ag-1: inactive; GalR3 antag: inactive; NR2E3 ag-2: inactive; GAA850 FXN act: 8.4; V-ATPase pHluor: inactive; GAA30 FXN cntr: 107; GAA850 confirm: 34

How did CCNC(=O)C[C@H]1CC[C@@H]2[C@@H](COc3ccc(NC(=O)Nc4ccc(C)cc4)cc3C(=O)N2C)O1 do in these assays?
Env fusion inh: inactive

What do the screens show for `Cn1c2nc3ccccc3c-2nc2ccccc21`?
NR2E3 ag-1: inactive; Env fusion inh: inactive; GalR3 antag: inactive; GAA850 FXN act: 11; V-ATPase pHluor: inactive; GAA30 FXN cntr: 115; GAA850 confirm: 35

What do the screens show for `C/C=C/c1ccc2c(c1)O[C@@H](CN(C)C(=O)Nc1cc(F)ccc1F)[C@H](C)CN([C@@H](C)CO)S2(=O)=O`?
Env fusion inh: inactive

How did Cc1ccc(S(=O)(=O)N(C)C[C@@H]2Oc3ccc(NC(=O)Nc4c(C)noc4C)cc3C(=O)N([C@H](C)CO)C[C@@H]2C)cc1 do in these assays?
Env fusion inh: inactive

What do the screens show for `C[C@@H]1CCCCO[C@@H](CN(C)S(=O)(=O)c2cccs2)[C@H](C)CN([C@@H](C)CO)C(=O)c2cc(NC(=O)c3ccncc3)ccc2O1`?
Env fusion inh: inactive

How did CC1(C)CC(=O)c2ccc(OCc3ccc([N+](=O)[O-])cc3)cc2O1 do in these assays?
NR2E3 ag-1: inactive; Env fusion inh: inactive; GalR3 antag: inactive; NR2E3 ag-2: inactive; GAA850 FXN act: 8.4; V-ATPase pHluor: inactive; GAA30 FXN cntr: 136; GAA850 confirm: 50

What do the screens show for `COc1ccc(S(=O)(=O)NCCc2ccc(F)cc2)cc1`?
NR2E3 ag-1: inactive; Env fusion inh: inactive; GalR3 antag: inactive; NR2E3 ag-2: inactive; GAA850 FXN act: inactive; V-ATPase pHluor: inactive

How did COc1cc2ccccc2cc1C(=O)Nc1ccccc1Cl do in these assays?
NR2E3 ag-1: inactive; Env fusion inh: inactive; GalR3 antag: inactive; NR2E3 ag-2: inactive; GAA850 FXN act: 8.2; V-ATPase pHluor: inactive; GAA30 FXN cntr: 120.6; GAA850 confirm: 39.3

What do the screens show for `C=CCOC(=O)[C@H]1[C@@H]2C(=O)O[C@@H](c3ccccc3)[C@@H](c3ccccc3)N2[C@@H](c2ccc(OCCOC(=O)[C@H]3C[C@H]4C(=O)N[C@@H](CC(C)C)C(=O)N4[C@H]3c3ccc(O)cc3)cc2)[C@]12C(=O)Nc1ccccc12`?
Env fusion inh: inactive
